# From PubChem BioAssay
# Hits are enriched below; roughly 2.5% of the tested compounds scored in any of these assays.
# MEKK2mut PB1 HTS: signal of MEK5 binding to mutant human MEKK2 PB1 domain | bead flow cytometry, Alexa488-MEK5 binding to MEKK2 mutant | percent response, % at 10 µM | hit rate 0.35% among 290,000 | AID 1530; in the data active = percent response above about 24%, passing the limit was not always enough
# MEKK2 WT-MEK5: raises or lowers MEK5 binding to wildtype human MEKK2 PB1 domain; bead flow cytometry, Alexa488-MEK5 binding to MEKK2 WT; actives lie on both sides; binding response (% of control), % at 10 µM; hit rate 1.1% among 290,000; in the data active = binding response below about 67% or above about 130%
# ABCG2 inh: inhibitors of human ABCG2 transporter, ABCB1 counter-screen; inhibition, % at 6.6 µM; AID 1325; Q9UNQ0; hit rate 0.1% among 190,000; IgMXP3 cells, JC-1 efflux, flow cytometry;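 active = inhibition above 80%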;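 note: 0% = DMSO and 100% = nicardipine control wells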
# Target sequence (Q9UNQ0 whole entry, looked up): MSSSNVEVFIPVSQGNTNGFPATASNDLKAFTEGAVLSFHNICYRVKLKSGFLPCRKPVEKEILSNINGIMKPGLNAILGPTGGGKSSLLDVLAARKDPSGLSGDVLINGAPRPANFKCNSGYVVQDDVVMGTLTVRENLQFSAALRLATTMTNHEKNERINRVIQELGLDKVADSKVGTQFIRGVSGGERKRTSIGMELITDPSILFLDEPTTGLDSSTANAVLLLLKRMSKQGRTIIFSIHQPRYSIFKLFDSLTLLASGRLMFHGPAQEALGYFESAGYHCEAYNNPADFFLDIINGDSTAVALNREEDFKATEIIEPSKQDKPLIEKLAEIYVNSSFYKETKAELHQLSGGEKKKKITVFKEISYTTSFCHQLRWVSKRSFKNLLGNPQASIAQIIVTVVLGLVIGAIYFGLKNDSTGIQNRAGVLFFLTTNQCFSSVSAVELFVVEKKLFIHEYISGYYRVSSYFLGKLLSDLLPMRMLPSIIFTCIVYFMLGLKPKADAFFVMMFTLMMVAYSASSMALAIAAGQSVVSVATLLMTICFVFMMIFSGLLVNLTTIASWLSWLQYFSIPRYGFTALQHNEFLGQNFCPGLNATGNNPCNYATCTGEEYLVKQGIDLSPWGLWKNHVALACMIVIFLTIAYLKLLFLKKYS
#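 Times: 10 min at 25 °C | Test system: Two drug-resistant human cell lines, ABCG2 and ABCB1 | Quantity: 3 million cells/mL final, two lines in 1:1 ratio | Signal: Flow cytometry, 530 nm JC-1 signal | Dosing: Compound at 6.6 µM | Controls: Nicardipine and DMSO wells | Reagent: JC-1 as fluorescent efflux pump substrate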
# Efflux pump inh: antifungal efflux pump inhibition, Nile Red retention. AID 485275. hit rate 0.44% among 330,000. inhibition, % at 10 µM. S. cerevisiae Candida pump triplex;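 active = plate passing quality check with inhibition over a set limit, or well fluorescence over plate mean plus 4 SD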;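 note: Nile Red retained in pooled yeast measured as flow cytometry median fluorescence; 0% = buffer negative control and 100% = Enniatin B positive control; higher means more Nile Red kept so more efflux inhibition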
# ABCB1 inh: blocks JC-1 efflux by human ABCB1 transporter; CCRF-Adr cells, flow cytometry; hit rate 0.067% among 190,000; inhibition, % at 6.6 µM; AID 1326; in the data active = inhibition above about 40%;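 note: 0% = vehicle and 100% = reference inhibitor; higher value means more JC-1 retained so stronger ABCB1 efflux block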
# MEKK3 PB1 HTS: modulators (inhibitors or enhancers) of MEK5 binding to human MEKK3 PB1 domain; Q99759; bead-based flow cytometry, Alexa488-MEK5 binding to MEKK3; actives lie on both sides; 0 = blocked by unlabeled MEK5, 100 = vehicle; binding response (% of control), % at 10 µM; hit rate 1.4% among 290,000;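 active = binding response more than 3 SD above or below the average of its plate-row segment, actives on both sides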;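 note: Alexa488 bead fluorescence after subtracting the streptavidin-only scavenger bead signal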
# The depositor's hits bear a star; x = no result shown; [ ] = another dose, or the depositor's remark.
SMILES,MEKK2mut PB1 HTS,MEKK2 WT-MEK5,ABCG2 inh,Efflux pump inh,ABCB1 inh,MEKK3 PB1 HTS
Cc1noc(C)c1NC(=O)N(C)C[C@@H]1Oc2ccc(NC(=O)C3CCCCC3)cc2C(=O)N([C@@H](C)CO)C[C@H]1C,x,x,x,0,x,x
Cc1c(N=C/C=C2/N(C)c3ccccc3C2(C)C)c(=O)n(-c2ccccc2)n1C,1,-5.0*,2,0,1,76
Cc1onc(-c2c(F)cccc2Cl)c1C(=O)Nc1cccc(S(=O)(=O)N2CCOCC2)c1,x,x,x,0,x,x
CCN(CC)S(=O)(=O)c1ccc(O)c(NC(=O)c2cc(-c3cc(OC)c(OC)c(OC)c3)nc3ccccc23)c1,-1,97,x,0,x,104
COc1ccc(N(C(=O)c2snc(C(N)=O)c2N)C(C(=O)NC2CCCCC2)c2ccc(F)cc2)c(OC)c1 (stereo not drawn),0,97,x,0,x,99
CC(C)(C)c1cc(CCC(=O)N2CCC2)cc(C(C)(C)C)c1O,25*,118,x,0,x,105
COC(=O)c1ccc(CSc2nc3ccccc3c(=O)n2-c2ccccc2)o1,-2,96,2,0,1,102
COc1ccccc1C(=O)NCC(=O)N/N=C/c1cn[nH]c1-c1ccccc1,3,101,5,0,0,102
O=C(Oc1ccc(/C=N/NC(=O)c2ccccc2F)cc1)c1ccccc1,2,104,x,-1,x,103
Cc1nc2ccccc2n1CCc1nc2c3ccccc3nc(SCC#N)n2n1,x,x,3,0,3,x
CCC1CCCCN1C(=O)CN1C(=O)c2ccccc2S1(=O)=O (stereo not drawn),x,x,x,0,x,x
CN(C)CCCN(C(=O)c1cc(-c2cccs2)nc2ccccc12)c1nc2ccc(F)cc2s1,54*,203*,x,0,x,109
CCOCCCNC(=O)CN1CCN(c2ccc(F)cc2)CC1,-3,91,3,0,1,89
O=C(Nc1ccc(-c2nnc3n2CCCCC3)cc1)c1ccco1,2,97,0,0,0,95
CCS(=O)(=O)NCc1ccc2[nH]c3c(c2c1)CCCC3,-3,97,3,1.3*,0,100
COc1ccc(/C(C)=N/NC(=O)CNC(=O)c2cccnc2)cc1OC,6,108,x,0,x,106
CCOC(=O)C1=C(C)N=c2s/c(=C/c3cccc([N+](=O)[O-])c3O)c(=O)n2C1c1ccc(OC)cc1OC (stereo not drawn),0,90,x,0.7*,x,98
O=C(COC(=O)/C=C/c1ccc(F)cc1)Nc1ccccc1-c1ccccc1,-2,96,14,0,1,69*[inhibitor]
Cc1ccc2nc(N(CCCN(C)C)C(=O)c3ccc(S(=O)(=O)N4CCc5ccccc5C4)cc3)sc2c1,55*,223*,x,0,x,113
Cc1ccc2sc(N(CCCN(C)C)C(=O)CCS(=O)(=O)c3ccccc3)nc2c1C,16,151*,x,0,x,107
COc1cc(NS(=O)(=O)c2ccc(Br)s2)cc(OC)c1,9,-14*,2,0,0,88
O=C(Nc1ccc(OC(F)F)c(Cl)c1)C(c1ccccc1)c1ccccc1,4,134,22,0,1,147*
O=C(COC(=O)c1ccncc1)Nc1cc(Cl)c(Cl)cc1Cl,x,x,10,0.8*,2,x
COc1ccc(C2C(C(C)=O)=C(C)N=c3s/c(=C\c4cc(C)n(C)c4C)c(=O)n32)c(OC)c1 (stereo not drawn),-5,87,4,2.5*,2,99
COc1ccc2cc(OC)c(C(=O)N3CCOCC3)cc2c1,2,-7.0*,1,0,1,100
SMILES,MEKK2mut PB1 HTS,MEKK2 WT-MEK5,ABCG2 inh,Efflux pump inh,ABCB1 inh,MEKK3 PB1 HTS
CCc1noc(C)c1C(=O)OC(C)C(=O)c1c(C)[nH]c2ccccc12 (stereo not drawn),x,x,x,0,x,x
Cc1ccc(NC(=O)CSc2nc(C)c(Cc3ccccc3)c(=O)[nH]2)cc1C,3,26*,4,0,0,105
CC(C)Nc1cc(C(C)(C)C)nc2c(-c3ccccc3)cnn12,-14,104,x,0,x,94
O=C(COc1ccccc1[N+](=O)[O-])N/N=C/c1cccs1,3,107,20,0,1,104
O=C(OCc1ccccc1F)c1cnc(Cl)c(Cl)c1,-26,-10*[inhibitor],x,0,x,0.0*[inhibitor]
C#CCOc1ccccc1C(N)=O,2,103,x,0,x,104
COc1ccc(CCNC(=S)Nc2ccc(OC)cc2)cc1,0,102,1,0,0,126
Cc1cc(-n2nc(C)cc2C)nc(NS(=O)(=O)c2ccccc2Cl)n1,34,21*,1,0,0,101
CCOc1ccccc1CNC(=O)C1CCCN(c2nc3ccccc3o2)C1 (stereo not drawn),-14,74,31,x,4,68*[inhibitor]
COc1ccc2c(C(=O)CN3CCN(c4ccccc4)CC3)c[nH]c2c1,67*,33*,31,0,0,107
O=C(c1cc(COc2c(F)cccc2F)on1)N1CCC(c2ccccc2F)C1 (stereo not drawn),-1,97,7,0,1,103
COc1cc(-c2nc3ccccc3s2)ccc1O,-6,92,4,0,0,94
O=C(Cc1ccccc1F)NNC(=O)c1ccncc1,9,115,x,0,x,106
COC1=CC(=Cc2c(N)n3nc(CC(=O)N4CCCCC4)sc3nc2=O)C=C(OC)C1=O,-14,70*[inhibitor],x,0,x,82*[inhibitor]
COc1ccccc1CCNC(C)CCc1ccc(O)cc1 (stereo not drawn),10,109,x,0,x,106
COC(=O)Cc1ccc(NC(=S)N2CCN(CCO)CC2)cc1,x,x,x,0,x,x
N#Cc1cc2c(nc1S(=O)(=O)Cc1ccccc1)CCCC2,2,106,-2,0,0,104
CCOc1ccc2nc(Cl)c(C3CC(c4ccco4)=NN3S(C)(=O)=O)cc2c1 (stereo not drawn),0,7.0*,x,0,x,90
CCN(CC)CCNC(=O)c1ccc(NC(=O)/C=C/c2ccc3ccccc3n2)cc1,11,0.0*,x,1,x,87
